Assay results gathered from unrelated publications.
Each line is one published result; the experiments were not run side by side.
Target: Mitogen-activated protein kinase kinase kinase 4 (MAP3K4, Homo sapiens, UniProt Q9Y6R4)

SMILES	observed	technique	tested at	remaining binding [%]
CN(C)C(=O)Cn1cc(-c2nc([C@@](C)(c3ccc(-c4cnc(N)nc4)cc3)C3CC3)no2)cn1	cell-free assay	competition with immobilised ligand	1 µM	91
COc1ncc2cc3ccccc3nc2c1C#N	cell-free assay	competition with immobilised ligand	5 µM	91
Cc1cnc(Nc2ccc(C(=O)N3CCC(N4CCCC4)CC3)cc2)nc1-c1cc2ccccc2s1	binding	competition with immobilised ligand	1 µM	32
CN(C)c1nccc(-c2cnn3ncccc23)n1	binding		1 µM	100
COc1cnc(Nc2cccc(S(N)(=O)=O)c2)nc1N1CCN(c2ccccc2)CC1	binding	competition with immobilised ligand	1 µM	100
Cc1c[nH]c2nccc(Oc3c(F)cc(Nc4cc(Cl)nc(N)n4)cc3F)c12	cell-free assay	competition with immobilised ligand	0.1 µM	100
CCN1CCN(Cc2ccc(C(=O)Nc3ccc(C)c(Oc4ccc5c(c4)CC(=O)N5)c3)cc2C(F)(F)F)CC1	binding	competition with immobilised ligand	1 µM	100
FC(F)(F)Oc1cccc(-c2cnc3ccc(-c4ccncc4)nn23)c1	cell-free assay	competition with immobilised ligand	5 µM	84
Cc1cnn2ncc(-c3ccnc(N(C)C)n3)c2c1	binding		1 µM	86
O=C(c1ccc(Nc2ncc(Cl)c(-c3ccc(Cl)s3)n2)cc1)N1CCC(N2CCCC2)CC1	binding	competition with immobilised ligand	1 µM	61
C[C@H](c1ccnc(Nc2nc3ccc(-c4cc(N(C)C)ncn4)cc3[nH]2)c1)N1CCN(C(=O)CC(F)(F)F)CC1	cell-free assay	competition with immobilised ligand	0.1 µM	96
COc1ccnn2ncc(-c3ccnc(N(C)C)n3)c12	binding		1 µM	100
COc1ccc2c(O[C@@H]3C[C@H]4C(=O)N[C@]5(C(=O)O)CC5/C=C\CCCCC[C@H](NC(=O)OC5CCCC5)C(=O)N4C3)cc(-c3csc(NC(=O)C(C)C)n3)nc2c1C (stereo partly drawn)	cell-free assay	competition with immobilised ligand	1 µM	74
O=C(c1ccc(Nc2nccc(-c3cc4ccccc4s3)n2)cc1)N1CCC(N2CCCC2)CC1	binding	competition with immobilised ligand	1 µM	70
COc1cnc(Nc2cccc(S(N)(=O)=O)c2)nc1N1CCN(c2ccccc2)C(=O)C1	binding	competition with immobilised ligand	1 µM	100
CC1=C(C#N)C(c2ccc3c(c2)c(NC(=O)c2ccccc2C)nn3C)C(C#N)=C(C)N1	cell-free assay	competition with immobilised ligand	1 µM	84
CN(CCCC(F)(F)F)c1nccc(-c2cnn3ncccc23)n1	binding		1 µM	81
N#Cc1ccccc1CSc1nnc2c(n1)[nH]c1ccccc12	binding	competition with immobilised ligand	10 µM	100
C[C@@H]1CN(c2cc(-c3n[nH]c4ccc(OC5(C)CC5)cc34)ncn2)C[C@H](C)O1	cell-free assay	competition with immobilised ligand	0.1 µM	100
O=C(NCC1CCOCC1)c1n[nH]cc1NC(=O)c1c(F)cccc1F	binding	competition with immobilised ligand	1 µM	100
CCC(=O)N[C@H]1CC[C@@H](C(=O)N(C)c2ccc(-c3nc4ccccc4o3)cc2)C1	cell-free assay	competition with immobilised ligand	1 µM	100
CC(C)(C)c1ccc(-c2nc(CBr)nn2-c2cccc(O)c2)cc1	cell-free assay	competition with immobilised ligand	10 µM	91
C[C@@H]1CN(c2ccc3ncc(-c4ccc5[nH]nc(C6CC6)c5c4)n3n2)C[C@H](C)O1	binding	competition with immobilised ligand	0.5 µM	100
N[C@@H]1CCN(c2nccc(-c3cnn4ncccc34)n2)C1	binding		1 µM	100
